Experimental data as given in the array DNA melting data of Ke et al. (doi:10.1101/2024.01.08.574731).

What was measured:
[1] = folding enthalpy; higher = less favourable; fluorescence melt of hairpins on a sequencing array, two-state fit; conditions: sodium 0.088 M
Outline: (§1)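 Library hairpins on a sequenced MiSeq flow cell carried annealed Cy3 and quencher oligos, and their Cy3 fluorescence was imaged in 50 mM Na-HEPES pH 8.0 with 25 mM NaCl, in 2.5 °C steps up to 60 °C. Signals were normalised to Cy3 before quenching and to control constructs. Melting temperature and folding enthalpy were obtained from bootstrapped two-state fits, combined by inverse-variance weighting across four replicates, and the fitted temperatures were then raised by 9.35 °C to match UV melts.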

[2] = melting temperature; fluorescence melt of hairpins on a sequencing array, two-state fit, raised by 9.35 °C to match UV melts; conditions: sodium 0.088 M
Outline: as §1

Question: For GTCCCTCGAAAGAGGAC (((.(((....)))))), which folding enthalpy [1] is on record?
Answer: -14 kcal/mol

Question: What about the Tm [2] of the same sequence?
Answer: 51.3 °C

Question: With GTAATAGCGAAAGCTTAC (((..(((....)))))) as the sequence, how does the folding enthalpy [1] read?
Answer: -12.6 kcal/mol

Question: What about the Tm [2] of the same sequence?
Answer: 30.2 °C

Question: Which results are given for GGTTGCGGAAACGCGACC (((.(((....))).)))?
Answer: folding enthalpy [1]: -37.7 kcal/mol; Tm [2]: 65.8 °C

Question: What does the source list for GGAGATCGAAAGATTTCC (((.(((....))).)))?
Answer: folding enthalpy [1]: -33 kcal/mol; Tm [2]: 46.5 °C

Question: For GATCGCCGGGCGATC ((((((...)))))), which folding enthalpy [1] is on record?
Answer: -31.1 kcal/mol

Question: And the Tm [2]?
Answer: 67.8 °C

Question: What does the source list for GTACGCGAAAGCGTGTAC ((((((....)))..)))?
Answer: folding enthalpy [1]: -9.86 kcal/mol; Tm [2]: 38 °C

Question: For GCGGATTGCCGC ((((....)))), which folding enthalpy [1] is on record?
Answer: -11.3 kcal/mol

Question: What about the Tm [2] of the same sequence?
Answer: 53.7 °C

Question: For GATGAAGAAATTCATC ((((((....)))))), which folding enthalpy [1] is on record?
Answer: -24.9 kcal/mol

Question: And the Tm [2]?
Answer: 43.3 °C

Question: For GGCATTGGAAACAATACC ((.((((....)))).)), which folding enthalpy [1] is on record?
Answer: -25.4 kcal/mol

Question: What about the Tm [2] of the same sequence?
Answer: 36.6 °C

Question: With GGGACAACGAAAGTTCCC (((..(((....)))))) as the sequence, how does the folding enthalpy [1] read?
Answer: -22.4 kcal/mol

Question: And the Tm [2]?
Answer: 39.4 °C

Question: Which folding enthalpy [1] does the source give for GATCGCCTATGCGATC ((((((....)))))) here?
Answer: -31.6 kcal/mol

Question: And the Tm [2]?
Answer: 68.1 °C

Question: With GATCGATCTCTCGATC ((((((....)))))) as the sequence, how does the folding enthalpy [1] read?
Answer: -41.2 kcal/mol

Question: What about the Tm [2] of the same sequence?
Answer: 51.4 °C

Question: For GCATGGCGAAAGCCTCGC ((..(((....)))..)), which folding enthalpy [1] is on record?
Answer: -13.4 kcal/mol

Question: What about the Tm [2] of the same sequence?
Answer: 43.7 °C

Question: Which folding enthalpy [1] does the source give for GCGCCCGAAAGGGCCGC ((((((....))).))) here?
Answer: -11.5 kcal/mol

Question: What about the Tm [2] of the same sequence?
Answer: 68 °C

Question: Which folding enthalpy [1] does the source give for GATCGCAGGCGCGATC ((((((....)))))) here?
Answer: -35.1 kcal/mol

Question: And the Tm [2]?
Answer: 68.3 °C

Question: For GCTCCTGAAAAGGAGC ((((((....)))))), which folding enthalpy [1] is on record?
Answer: -42.6 kcal/mol

Question: And the Tm [2]?
Answer: 68.5 °C

Question: For GAAAACGAAAGTTTTTTC ((((((....)))..))), which folding enthalpy [1] is on record?
Answer: -20.7 kcal/mol

Question: And the Tm [2]?
Answer: 38.9 °C

Question: Which results are given for GCATACGAAAGTATCTGC ((((((....)))..)))?
Answer: folding enthalpy [1]: -15.5 kcal/mol; Tm [2]: 37.9 °C

Question: Which folding enthalpy [1] does the source give for GGCTCAACGAAAGTTGCC (((..(((....)))))) here?
Answer: -13.7 kcal/mol

Question: What about the Tm [2] of the same sequence?
Answer: 38.2 °C

Question: Which folding enthalpy [1] does the source give for GGCCACGAAAGTGTCGCC ((((((....)))..))) here?
Answer: -21.3 kcal/mol

Question: What about the Tm [2] of the same sequence?
Answer: 50 °C

Question: Which folding enthalpy [1] does the source give for GGACCGTCGAAAGACTCC (((..(((....)))))) here?
Answer: -12.9 kcal/mol

Question: And the Tm [2]?
Answer: 30.7 °C

Question: What does the source list for GGGAAAGGAAACTTTCTC (.(((((....))))).)?
Answer: folding enthalpy [1]: -20.4 kcal/mol; Tm [2]: 38.4 °C

Question: For GCGCTAACGAAAGTTCGC (((..(((....)))))), which folding enthalpy [1] is on record?
Answer: -21.8 kcal/mol

Question: And the Tm [2]?
Answer: 45.4 °C

Question: With GGGCGCGGAAACACGCCC (((((.(....).))))) as the sequence, how does the folding enthalpy [1] read?
Answer: -34 kcal/mol

Question: What about the Tm [2] of the same sequence?
Answer: 66.5 °C

Question: For GGGTTGGGAAACCGACCC ((((.((....)).)))), which folding enthalpy [1] is on record?
Answer: -45.4 kcal/mol

Question: What about the Tm [2] of the same sequence?
Answer: 58.4 °C

Question: For GAGAGCGGAAACACTCTC (((((.(....).))))), which folding enthalpy [1] is on record?
Answer: -28.1 kcal/mol

Question: And the Tm [2]?
Answer: 43 °C

Question: What does the source list for GCGGTCGGAAACGGCTGC ((.(.((....)).).))?
Answer: folding enthalpy [1]: -36.8 kcal/mol; Tm [2]: 53.4 °C

Question: Which folding enthalpy [1] does the source give for GTCATTCGAAAGAAAGAC (((.(((....))).))) here?
Answer: -30.6 kcal/mol

Question: What about the Tm [2] of the same sequence?
Answer: 38.4 °C

Question: Which folding enthalpy [1] does the source give for GAATCCGAAAGGACCTTC ((((((....)))..))) here?
Answer: -12.7 kcal/mol

Question: And the Tm [2]?
Answer: 30.3 °C

Question: With GTCACGCGAAAGCGCGAC (((.(((....))).))) as the sequence, how does the folding enthalpy [1] read?
Answer: -29.6 kcal/mol

Question: And the Tm [2]?
Answer: 58.9 °C

Question: What does the source list for GCATACGAAAGTACGTGC ((((((....)))..)))?
Answer: folding enthalpy [1]: -18.1 kcal/mol; Tm [2]: 34.4 °C

Question: With GCCATGCGAAAGCATTGC ((.((((....)))).)) as the sequence, how does the folding enthalpy [1] read?
Answer: -21.2 kcal/mol

Question: What about the Tm [2] of the same sequence?
Answer: 54 °C

Question: For GGAGGCGAAAGCCGCTCC ((((((....)))..))), which folding enthalpy [1] is on record?
Answer: -9.69 kcal/mol

Question: What about the Tm [2] of the same sequence?
Answer: 49.2 °C

Question: Which folding enthalpy [1] does the source give for GGGTGGTCGAAAGACCCC (((..(((....)))))) here?
Answer: -15.8 kcal/mol

Question: And the Tm [2]?
Answer: 53.4 °C
